From the M2OR odorant receptor database
Residue numbers refer to the chain shown, from its start.

How the values were obtained:
Settings in all cases: stereoisomer not certain
O10R2 I170L = system: T1, O10R2 I170L
T1 sequence (whole entry): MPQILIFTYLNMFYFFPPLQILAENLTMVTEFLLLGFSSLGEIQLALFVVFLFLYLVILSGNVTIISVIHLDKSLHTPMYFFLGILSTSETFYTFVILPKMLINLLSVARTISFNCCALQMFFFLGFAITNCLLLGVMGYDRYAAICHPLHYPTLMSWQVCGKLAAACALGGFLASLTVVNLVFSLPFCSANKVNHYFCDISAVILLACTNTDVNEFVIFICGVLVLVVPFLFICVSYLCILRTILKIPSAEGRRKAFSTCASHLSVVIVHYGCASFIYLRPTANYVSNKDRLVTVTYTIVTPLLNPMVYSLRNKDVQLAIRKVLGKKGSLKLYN
Summary of the method: (§1)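 Transient luciferase assays in mammalian cell lines were common, though methods varied by source. The values come from published papers and their supplementary material, with extra details from the original authors when needed. Responsive refers to a measured signal the original authors judged statistically different from baseline, and non-responsive (inactive) to the remainder.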

O10T2 I137M = system: T2, O10T2 I137M
T2 sequence (whole entry): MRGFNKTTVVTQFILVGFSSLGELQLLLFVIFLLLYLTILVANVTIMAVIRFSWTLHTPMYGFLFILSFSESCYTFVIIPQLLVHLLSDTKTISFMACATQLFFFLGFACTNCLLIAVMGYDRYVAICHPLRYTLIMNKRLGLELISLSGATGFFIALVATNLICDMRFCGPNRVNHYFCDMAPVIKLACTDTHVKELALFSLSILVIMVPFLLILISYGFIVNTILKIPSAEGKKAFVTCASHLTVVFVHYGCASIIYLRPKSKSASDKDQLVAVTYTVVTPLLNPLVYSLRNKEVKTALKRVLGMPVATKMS
Summary of the method: as §1

O10V1 Q123R = system: T3, O10V1 Q123R
T3 sequence (whole entry): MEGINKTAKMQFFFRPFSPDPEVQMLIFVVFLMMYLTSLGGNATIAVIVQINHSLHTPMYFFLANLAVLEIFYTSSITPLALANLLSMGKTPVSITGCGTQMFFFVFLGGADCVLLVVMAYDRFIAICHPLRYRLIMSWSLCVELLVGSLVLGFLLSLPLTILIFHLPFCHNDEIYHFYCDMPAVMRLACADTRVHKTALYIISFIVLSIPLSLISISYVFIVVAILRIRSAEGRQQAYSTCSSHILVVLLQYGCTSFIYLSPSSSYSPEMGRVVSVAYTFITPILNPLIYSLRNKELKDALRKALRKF
Summary of the method: as §1

O10X1 N4T R181S = system: T4, O10X1 N4T R181S
T4 sequence (whole entry): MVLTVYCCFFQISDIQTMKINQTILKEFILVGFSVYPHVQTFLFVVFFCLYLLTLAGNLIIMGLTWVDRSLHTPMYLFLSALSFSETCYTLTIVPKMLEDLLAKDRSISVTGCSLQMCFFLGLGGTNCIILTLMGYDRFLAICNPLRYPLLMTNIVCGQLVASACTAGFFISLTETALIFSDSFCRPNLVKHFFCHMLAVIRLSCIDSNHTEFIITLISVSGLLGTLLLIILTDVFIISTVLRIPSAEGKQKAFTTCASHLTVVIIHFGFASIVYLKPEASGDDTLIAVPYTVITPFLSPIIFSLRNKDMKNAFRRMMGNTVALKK
Summary of the method: as §1

O11G2 F3I I99N V116I = system: T5, O11G2 F3I I99N V116I
T5 sequence (whole entry): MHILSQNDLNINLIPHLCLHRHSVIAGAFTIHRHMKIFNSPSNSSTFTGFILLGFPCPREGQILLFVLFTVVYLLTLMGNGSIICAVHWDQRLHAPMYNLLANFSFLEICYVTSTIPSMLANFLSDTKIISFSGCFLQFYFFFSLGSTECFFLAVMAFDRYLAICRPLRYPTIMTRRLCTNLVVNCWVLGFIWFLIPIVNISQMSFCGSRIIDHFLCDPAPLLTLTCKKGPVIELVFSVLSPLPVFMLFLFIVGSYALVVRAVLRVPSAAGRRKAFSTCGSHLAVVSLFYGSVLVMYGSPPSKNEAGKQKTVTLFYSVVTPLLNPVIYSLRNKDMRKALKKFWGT
Summary of the method: as §1

O11H1 M240V = system: T6, O11H1 M240V
T6 sequence (whole entry): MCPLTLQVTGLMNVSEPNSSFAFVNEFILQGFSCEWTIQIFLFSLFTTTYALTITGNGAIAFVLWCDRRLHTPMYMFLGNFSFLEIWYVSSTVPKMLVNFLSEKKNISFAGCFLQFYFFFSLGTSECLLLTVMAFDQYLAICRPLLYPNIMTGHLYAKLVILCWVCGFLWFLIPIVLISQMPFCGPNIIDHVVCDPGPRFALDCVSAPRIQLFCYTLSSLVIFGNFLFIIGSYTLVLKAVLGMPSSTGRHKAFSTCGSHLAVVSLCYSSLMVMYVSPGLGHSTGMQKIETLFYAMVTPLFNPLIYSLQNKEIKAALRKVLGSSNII
Summary of the method: as §1

O11H6 I107T = system: T7, O11H6 I107T
T7 sequence (whole entry): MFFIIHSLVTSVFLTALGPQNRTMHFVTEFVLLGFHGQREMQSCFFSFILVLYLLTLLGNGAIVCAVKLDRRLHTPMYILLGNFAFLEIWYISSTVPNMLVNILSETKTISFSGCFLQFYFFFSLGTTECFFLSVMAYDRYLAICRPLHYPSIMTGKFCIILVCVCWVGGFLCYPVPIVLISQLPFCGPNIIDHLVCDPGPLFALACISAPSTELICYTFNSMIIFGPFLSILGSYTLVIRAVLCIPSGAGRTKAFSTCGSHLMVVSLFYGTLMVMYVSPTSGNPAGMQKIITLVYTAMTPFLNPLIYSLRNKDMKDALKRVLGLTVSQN
Summary of the method: as §1

O11HC C156Y V240M = system: T8, O11HC C156Y V240M
T8 sequence (whole entry): T6 sequence (whole entry) with S33T, R68W, V240M
Summary of the method: as §1

O12D2 S104F = system: T9, O12D2 S104F
T9 sequence (whole entry): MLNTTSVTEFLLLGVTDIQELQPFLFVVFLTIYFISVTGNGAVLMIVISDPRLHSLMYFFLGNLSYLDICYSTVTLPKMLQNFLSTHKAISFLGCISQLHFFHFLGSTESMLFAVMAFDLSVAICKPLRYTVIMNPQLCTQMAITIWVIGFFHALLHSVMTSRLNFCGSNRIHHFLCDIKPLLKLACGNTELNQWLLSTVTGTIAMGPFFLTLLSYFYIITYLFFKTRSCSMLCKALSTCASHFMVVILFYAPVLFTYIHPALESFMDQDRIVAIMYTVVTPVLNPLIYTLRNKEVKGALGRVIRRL
Summary of the method: as §1

O13C2 H6Q = system: T10, O13C2 H6Q
T10 sequence (whole entry): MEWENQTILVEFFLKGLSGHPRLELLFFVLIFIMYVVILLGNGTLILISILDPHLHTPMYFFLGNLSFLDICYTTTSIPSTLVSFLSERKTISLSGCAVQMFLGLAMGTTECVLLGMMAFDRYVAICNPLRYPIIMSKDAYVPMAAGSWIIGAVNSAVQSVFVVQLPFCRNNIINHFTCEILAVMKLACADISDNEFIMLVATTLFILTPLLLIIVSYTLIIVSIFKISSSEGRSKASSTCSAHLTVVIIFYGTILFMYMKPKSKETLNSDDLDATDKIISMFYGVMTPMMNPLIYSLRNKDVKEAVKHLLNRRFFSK
Summary of the method: as §1

O13C8 A19D = system: T11, O13C8 A19D
T11 sequence (whole entry): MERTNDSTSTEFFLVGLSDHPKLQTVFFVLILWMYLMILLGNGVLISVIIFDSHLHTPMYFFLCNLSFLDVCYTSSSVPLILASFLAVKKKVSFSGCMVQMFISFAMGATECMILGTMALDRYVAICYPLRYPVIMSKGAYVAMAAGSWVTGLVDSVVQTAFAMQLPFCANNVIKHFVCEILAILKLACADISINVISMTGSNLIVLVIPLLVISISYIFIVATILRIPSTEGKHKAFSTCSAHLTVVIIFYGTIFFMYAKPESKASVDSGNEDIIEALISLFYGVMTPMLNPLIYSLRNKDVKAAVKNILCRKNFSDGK
Summary of the method: as §1

O13C9 H17L V19G L23H = system: T12, O13C9 H17L V19G L23H
T12 sequence (whole entry): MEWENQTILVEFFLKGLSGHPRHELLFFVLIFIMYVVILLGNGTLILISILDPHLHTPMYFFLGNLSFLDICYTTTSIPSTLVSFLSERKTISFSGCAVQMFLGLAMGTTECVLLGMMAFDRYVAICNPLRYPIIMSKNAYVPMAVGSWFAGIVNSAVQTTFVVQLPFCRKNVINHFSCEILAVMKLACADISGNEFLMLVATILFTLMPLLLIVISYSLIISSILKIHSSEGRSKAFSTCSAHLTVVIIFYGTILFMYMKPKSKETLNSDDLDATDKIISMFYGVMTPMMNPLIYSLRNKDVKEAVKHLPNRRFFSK
Summary of the method: as §1

O13C9 Q6H = system: T13, O13C9 Q6H
T13 sequence (whole entry): T12 sequence (whole entry) with Q6H, L17H, G19V, H23L
Summary of the method: as §1

O13F1 F18S T254M = system: T14, O13F1 F18S T254M
T14 sequence (whole entry): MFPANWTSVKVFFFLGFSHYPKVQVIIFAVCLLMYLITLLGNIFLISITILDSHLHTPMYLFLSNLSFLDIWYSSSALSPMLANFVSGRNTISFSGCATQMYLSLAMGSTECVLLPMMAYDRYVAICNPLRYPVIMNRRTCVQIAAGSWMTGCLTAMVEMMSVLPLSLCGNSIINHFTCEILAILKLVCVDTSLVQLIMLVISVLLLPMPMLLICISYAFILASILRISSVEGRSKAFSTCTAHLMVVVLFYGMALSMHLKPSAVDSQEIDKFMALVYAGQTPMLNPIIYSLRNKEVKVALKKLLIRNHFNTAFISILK
Summary of the method: as §1

O13F1 F18S = system: T15, O13F1 F18S
T15 sequence (whole entry): T14 sequence (whole entry) with M254T
Summary of the method: as §1

O13G1 K46I M146L = system: T16, O13G1 K46I M146L
T16 sequence (whole entry): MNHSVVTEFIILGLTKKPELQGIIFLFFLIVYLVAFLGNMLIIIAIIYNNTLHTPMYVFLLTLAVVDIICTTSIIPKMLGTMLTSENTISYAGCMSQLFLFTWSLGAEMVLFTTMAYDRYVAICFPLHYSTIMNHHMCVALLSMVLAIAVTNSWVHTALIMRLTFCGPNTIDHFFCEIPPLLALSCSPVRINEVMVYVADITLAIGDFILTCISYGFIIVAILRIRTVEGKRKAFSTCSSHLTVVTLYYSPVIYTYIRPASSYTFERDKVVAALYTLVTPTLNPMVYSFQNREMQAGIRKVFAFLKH
Summary of the method: as §1

O13G1 = system: T17, O13G1
T17 sequence (whole entry): T16 sequence (whole entry) with I46K, I132V, L146M
Summary of the method: as §1

O13H1 Y266S = system: T18, O13H1 Y266S
T18 sequence (whole entry): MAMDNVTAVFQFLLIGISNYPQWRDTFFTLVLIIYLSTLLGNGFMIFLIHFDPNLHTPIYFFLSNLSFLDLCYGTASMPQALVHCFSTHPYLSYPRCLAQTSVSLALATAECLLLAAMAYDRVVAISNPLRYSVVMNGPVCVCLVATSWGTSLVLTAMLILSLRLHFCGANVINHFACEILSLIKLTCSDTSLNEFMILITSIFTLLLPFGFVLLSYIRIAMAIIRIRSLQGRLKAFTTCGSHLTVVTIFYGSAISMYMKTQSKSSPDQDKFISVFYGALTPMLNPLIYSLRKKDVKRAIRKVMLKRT
Summary of the method: as §1

O13J1 = system: T19, O13J1
T19 sequence (whole entry): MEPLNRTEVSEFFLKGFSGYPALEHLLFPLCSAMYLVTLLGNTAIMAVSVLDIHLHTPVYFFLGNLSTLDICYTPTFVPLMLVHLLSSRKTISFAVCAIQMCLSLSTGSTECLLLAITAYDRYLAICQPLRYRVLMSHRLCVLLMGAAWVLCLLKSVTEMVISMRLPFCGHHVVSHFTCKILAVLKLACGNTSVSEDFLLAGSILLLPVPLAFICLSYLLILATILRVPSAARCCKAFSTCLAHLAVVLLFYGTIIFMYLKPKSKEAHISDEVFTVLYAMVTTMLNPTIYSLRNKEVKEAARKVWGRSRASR
Summary of the method: as §1

O1440 = system: T20, O1440
T20 sequence (whole entry): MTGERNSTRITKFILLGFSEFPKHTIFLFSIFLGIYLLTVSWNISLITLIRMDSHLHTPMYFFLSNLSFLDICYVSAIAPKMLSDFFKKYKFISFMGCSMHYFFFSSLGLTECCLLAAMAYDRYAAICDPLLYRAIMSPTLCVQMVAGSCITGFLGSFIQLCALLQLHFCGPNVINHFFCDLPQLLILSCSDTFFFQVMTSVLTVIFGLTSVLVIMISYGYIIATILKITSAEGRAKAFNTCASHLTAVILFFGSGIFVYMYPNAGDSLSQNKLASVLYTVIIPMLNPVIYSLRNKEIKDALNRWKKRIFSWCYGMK
Summary of the method: as §1

Measured: odorant receptor agonist call

CCC1OC(C)=C(O)C1=O (stereo not given)
not listed: O1440
inactive: all other assays above

O=C1CCCCCCCCC1
inactive: O1440

CCC1OC(=O)C(O)=C1C (stereo not given)
not listed: O1440
inactive: all other assays above

O=C1CCCCCCCCCCCCCC1
active: O1440

CC1CC=CCCCCCCCCC(=O)C1 (stereo not given)
active: O1440

CC1CCCCCCCCCCCC(=O)C1 (stereo not given)
active: O1440

CCC(=O)OCC(C)(C)OC(C)C1CCCC(C)(C)C1 (stereo not given)
inactive: O1440

CCCCCCCC(=O)CCCCCCC
inactive: O1440

CC1CC=CCCCCCCCCCC(=O)C1 (stereo not given)
active: O1440

OC1CCCCCCCCCCCCCC1
active: O1440

O=C1CCCC=CCCCCCCCCCC1
active: O1440

CCCCCCCCCCCCCC(C)=O
inactive: O1440

CC(=O)c1c(C)c([N+](=O)[O-])c(C(C)(C)C)c([N+](=O)[O-])c1C
active: O1440

CCCC(S)CCOC(C)=O (stereo not given)
not listed: O1440
inactive: all other assays above

O=C1CCCCCC=CCCCCCCCCO1
active: O1440

O=C1CCCCCCC=CCCCCCCC1
active: O1440

Cc1cnc(C)c(C)n1
not listed: O1440
inactive: all other assays above

O=C1C=CCCCCCCCCCCCCO1
active: O1440
